Reference: PubChem BioAssay AID602228 (Southern Research Specialized Biocontainment Screening …, 2012)
Results filed as inconclusive are left out. Calls of active or inactive are those of the source.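 How the source made its calls: active means viability below 80% at one or more tested concentrations; inconclusive means replicate runs disagree on the 80% viability cutoff; inactive means viability above 80% at every tested concentration.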

Experiments:
[1] = tested on: Vero E6 viability, CellTiter-Glo luminescence, 72 h; experiment: Vero E6 cell cytotoxicity, dose response, cytotoxicity control for PfM1AAP inhibitor project, set 2 (AID 602228)
In short: (§1)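 Material – Vero E6 cell line · Compound – 10 concentrations, 2-fold dilution steps · Schedule – 72 h treatment at 37 °C · Technique – CellTiter-Glo ATP luminescence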

[2] = as above; conditions: Vero E6 viability, CellTiter-Glo luminescence, 72 h; at 50 µM (top of the series)
In short: as §1

Compound	CC50 [1] [µM]	viability [2]
O=C(NCc1ccc(Cl)cc1)C1CCN(S(=O)(=O)c2ccc(Br)s2)CC1	17.7	–
CC[C@H](C)[C@H](NS(=O)(=O)c1ccc(Br)s1)C(=O)NCc1ccc2c(c1)OCO2	–	95.3% (inactive)
O=C(NCc1ccccc1)C1CCN(S(=O)(=O)c2ccc(Br)s2)CC1	47.4	–
O=C(NCc1ccc2c(c1)OCO2)C1CCN(S(=O)(=O)c2ccc(Br)s2)CC1	–	89.3% (inactive)
O=C(NCc1ccc(F)cc1)C1CCN(S(=O)(=O)c2ccc(Br)s2)CC1	39.6	–
